Compound activity (PubChem BioAssay)
The list is not random: actives were taken first. Their share in the collection is about 1.8%.
HIV Rev-RRE inh – HIV Rev-RRE protein-RNA interaction inhibition. 0.79% of 97,000 active. P05866. inhibition, % at 8 µM. Rev peptide-RRE RNA binding, FRET;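 active = inhibition above the screen-wide mean plus 3 SD, cut at about 35% in these data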;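 note: 0% = median DMSO wells and 100% = median Neomycin B control wells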
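Test system – labelled RRE RNA duplex and labelled Rev peptide · Signal – fluorescein-to-Cy5 FRET, 480 nm excitation · Evaluation – % inhibition of FRET ratio versus controls · Benchmarks – DMSO low control, neomycin B high control · Incubation – 5 min RNA-compound premix plus 15 min binding step, 25 °C · Medium – HEPES pH 7.5 salt buffer with EDTA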
EphB4 ephrin blk – blocks human EphB4 binding to ephrin-B2 | P54760 | 0.15% of 97,000 active | inhibition, % at 7 µM | EphB4 LBD / TNYL-RAW-Alexa532 peptide, fluorescence polarization;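 active = inhibition above the screen-wide mean inhibition plus 3 SD, cut at about 15% in these data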;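 note: 0% = DMSO wells and 100% = excess unlabeled TNYL-RAW peptide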
Target sequence (P54760 whole entry, looked up, the tested form may be a part): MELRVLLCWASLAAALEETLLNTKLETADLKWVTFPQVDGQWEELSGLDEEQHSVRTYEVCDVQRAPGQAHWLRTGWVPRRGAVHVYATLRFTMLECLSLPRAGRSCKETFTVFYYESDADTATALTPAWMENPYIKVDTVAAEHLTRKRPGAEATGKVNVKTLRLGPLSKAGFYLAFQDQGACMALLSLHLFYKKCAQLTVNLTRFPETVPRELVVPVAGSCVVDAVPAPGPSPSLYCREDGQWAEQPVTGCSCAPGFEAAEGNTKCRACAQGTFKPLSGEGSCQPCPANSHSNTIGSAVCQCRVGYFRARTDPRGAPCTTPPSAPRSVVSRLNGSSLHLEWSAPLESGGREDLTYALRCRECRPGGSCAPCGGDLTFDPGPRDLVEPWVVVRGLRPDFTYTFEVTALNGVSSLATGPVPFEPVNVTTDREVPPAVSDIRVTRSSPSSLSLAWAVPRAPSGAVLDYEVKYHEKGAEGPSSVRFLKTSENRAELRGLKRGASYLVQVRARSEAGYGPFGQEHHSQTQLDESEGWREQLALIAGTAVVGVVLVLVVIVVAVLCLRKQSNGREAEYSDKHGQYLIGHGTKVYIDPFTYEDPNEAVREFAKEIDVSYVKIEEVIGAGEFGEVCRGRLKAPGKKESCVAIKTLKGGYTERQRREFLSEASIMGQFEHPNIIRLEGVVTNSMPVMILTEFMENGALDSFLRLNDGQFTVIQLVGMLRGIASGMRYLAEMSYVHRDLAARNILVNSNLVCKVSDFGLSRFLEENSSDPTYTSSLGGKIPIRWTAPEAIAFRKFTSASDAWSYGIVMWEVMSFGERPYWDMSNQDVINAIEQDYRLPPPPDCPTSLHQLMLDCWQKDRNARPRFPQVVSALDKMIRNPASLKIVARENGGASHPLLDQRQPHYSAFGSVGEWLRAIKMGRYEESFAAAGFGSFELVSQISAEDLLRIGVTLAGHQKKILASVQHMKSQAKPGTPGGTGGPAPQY
LYP act – activators of human LYP (PTPN22) phosphatase | Q9Y2R2 | recombinant LYP, DiFMUP fluorescence; 0 = plate median, 100 = signal doubled | activation, % at 2 µM | 0.11% of 96,000 active | AID 697;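 active = activation at 2 µM above a set limit, the mean plus 5 SD, cut at about 37% in these data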
LYP inh 2 – inhibitors of human LYP (PTPN22) phosphatase; inhibition, % at 2 µM; recombinant LYP catalytic domain, DiFMUP fluorescence; AID 640; 0.21% of 96,000 active; Q9Y2R2;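 active = inhibition at 2 µM at or above a set limit, the screen mean plus 3 SD, cut at about 24% in these data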;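 note: 0% = DMSO with enzyme and 100% = enzyme fully blocked by orthovanadate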
PLK1 inh – blocks human PLK1 kinase activity | recombinant PLK1 kinase, TR-FRET peptide phosphorylation | inhibition, % at 10 µM | 0.53% of 97,000 active;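 active = inhibition of 50% or more in the single-concentration screen; inactive = inhibition below 50%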;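 note: 0% = DMSO max control and 100% = H-89 dihydrochloride min control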
PLK1 PBD inh – inhibitors of human Plk1 polo box domain binding; P53350; Plk1 PBD phosphopeptide binding, fluorescence polarization; inhibition, %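 (tested at about 20 µM)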; 0.13% of 97,000 active; AID 693; in the data active = inhibition above about 34%, passing the limit was not always enough
Numbers without * were called inactive; x = no result given; [ ] = dose if it differs, or a comment.

SMILES	HIV Rev-RRE inh	EphB4 ephrin blk	LYP act	LYP inh 2	PLK1 inh	PLK1 PBD inh
O=C1N/C(=C/c2ccc(N3CCOCC3)cc2)C(=O)N1Cc1ccc(F)cc1	5.1	-9.1	-4.0	3.0	-7.4	-11.1
CC1=CC(C)C2C(=O)N(CCCN(C)C)C(=O)C2C1 (stereo not drawn)	6.8	1.6	-5.0	2.2	-15.2	-0.4
CC(C)Oc1ccc(/C=N/NC(=O)C(CSCc2ccccc2)NC(=O)c2ccc([N+](=O)[O-])cc2)cc1 (stereo not drawn)	12.0	-5.3	-4.1	4.7	-14.1	0.8
O=C1C2CC=CCC2C(=O)N1c1cccc(OS(=O)(=O)c2ccc3ccccc3c2)c1 (stereo not drawn)	7.1	2.0	4.4	-4.5	-1.4	12.4
N#CC1=C(N)SC(N)=C(C#N)C1Cc1ccccc1	47.0*	14.5	6.3	-8.2	43.0	4.3
CCCn1c(Nc2ccc(Cl)cc2)nc2ccccc21	2.8	-2.2	-35.0	37.5*	-7.5	4.6
O=C(O)CCCCCNc1nc(=S)[nH]c2ccccc12	7.7	-0.3	-23.8	26.7*	-6.1	39.0
Cn1nc(-c2ccc(C(=O)Nc3cccc(Cl)c3)cc2)c2ccccc2c1=O	4.9	-26.7	-15.7	14.9	-3.7	-24.6
Cc1ccc(/C=C(\C#N)C(=O)Nc2c(C)cccc2C)s1	19.2	-3.0	7.9	-9.7	-5.9	-19.2
COc1ccc(OCC(=O)Nc2ccc(S(=O)(=O)N3CCOCC3)cc2)cc1	7.5	2.0	10.9	-10.3	-3.7	-10.9
Cc1ccc(NC(=O)N(C2=NCC(C)S2)c2ccccc2)cc1 (stereo not drawn)	10.1	0.1	1.6	-1.0	-14.2	-10.2
O=C(Nc1ccnc(-c2cccnc2)n1)c1cccc(Cl)c1Cl	1.0	0.4	-11.5	14.1	-7.7	-38.8
O=C(N/N=C/c1ccncc1)c1cc([N+](=O)[O-])cc([N+](=O)[O-])c1O	4.8	19.4*	-43.7	45.9*	8.5	-25.3
CC(=O)c1sc2nc(-c3cccs3)ccc2c1N	31.5	1.6	-7.1	7.4	-12.1	-35.8
O=C1S/C(=C/c2ccc(N3CCOCC3)o2)C(=O)N1Cc1ccc(F)cc1	115.0*[fluorescence artefact?]	-4.3	6.3	-2.0	-17.1	-33.8
CCOC(=O)C(=O)/C(=C\N(C)C)c1onc(-c2c(F)cccc2Cl)c1C(=O)OC	-0.9	1.7	-12.1	14.8	-5.5	3.8
C=CCc1cc(C)cc(C)c1OCCn1cncn1	7.6	16.5*	0.2	2.8	-6.1	20.0
CN1CCN(c2nc(-c3ccncc3)nc3ccccc23)CC1	7.2	5.0	-11.2	8.3	53.1*	17.3
Cc1cccc(N(C(=O)Nc2ccccc2)C2=NCC(C)S2)c1 (stereo not drawn)	7.3	3.4	x	x	67.0*	-11.2
CCn1c(=O)cc(SCC(=O)Nc2ccc3c(c2)OCO3)c2ccccc21	3.5	4.6	-14.1	17.6	-6.6	17.2
Cc1ccccc1Cn1ccc(NC(=O)CCSc2nc(-c3ccco3)cc(C(F)(F)F)n2)n1	3.5	1.1	-21.2	24.6*	-2.2	7.6
Cc1ccc(C)c(-c2cc(C(=O)Nc3sc(C)c(C)c3C(N)=O)c3ccccc3n2)c1	7.2	-4.9	0.9	2.6	3.1	-17.6
CCCC(=O)Nc1nc2c(OC)ccc(OC)c2s1	0.1	-1.6	x	x	62.7*	0.3
CCCCN(C)C(=O)c1sc2ncn(CC)c(=O)c2c1C	-2.6	-0.8	11.4	-6.6	-0.9	-13.0
CCOC(=O)c1c(NC(=S)Nc2ccccc2)sc2c1CCN(CC)C2	121.2*[fluorescence artefact?]	-4.6	7.2	-1.9	-21.3	-51.5
SMILES	HIV Rev-RRE inh	EphB4 ephrin blk	LYP act	LYP inh 2	PLK1 inh	PLK1 PBD inh
NC(=O)NC(=O)CSc1cccc(C(F)(F)F)c1	8.4	-6.8	1.3	2.0	-7.6	11.4
COc1ccc(-n2c(C)cc(C(=O)CSc3nnc(-c4ccoc4C)n3C)c2C)cc1	-3.3	-17.4	11.2	-14.9	-16.5	-19.4
COc1ccc(N(CN2C(=O)C3C4C=CC(C4)C3C2=O)C(=O)c2ccco2)cc1 (stereo not drawn)	-1.1	-6.7	2.9	-5.3	1.3	52.2*
CCOC(=O)c1ccc(NC(=O)CCc2nc(-c3ccc(C)cc3)no2)cc1	17.9	1.9	5.4	-1.9	64.2*	-2.8
O=C1/C(=C/c2ccccc2)NC(=S)N1C(c1ccccc1)c1ccccc1	18.9	-1.3	-0.5	3.4	-4.9	13.1
COc1ccc(-c2ccc3c(N)c(C(=O)c4cccc(OC)c4)sc3n2)cc1	54.6*	-1.8	-8.7	7.2	-16.2	17.9
Cc1nc(-n2[nH]c3c(c2=O)CCCC3)[nH]c(=O)c1Cc1ccccc1	86.5*[fluorescence artefact?]	-2.8	0.0	4.0	-6.9	-23.2
COc1cccc(C2=CC(c3ccc(C)cc3)n3ncnc3N2)c1 (stereo not drawn)	48.7*	3.0	-0.6	-1.9	-9.8	4.2
Cc1ccsc1C1C=C(c2cccc(Br)c2)Nc2ncnn21 (stereo not drawn)	81.3*[fluorescence artefact?]	-8.2	-3.4	2.8	1.8	-28.5
O=C(CN(C(=O)CNC(=O)c1ccco1)c1ccc2c(c1)OCO2)NC1CCCCC1	0.6	-4.7	-29.8	29.4*	-4.9	-7.4
CCn1c(CSc2nccn2C)nc2cc(C(=O)O)ccc21	21.8	15.4*	-9.1	8.3	-4.5	30.3
O=C(c1ccc(C(=O)N2CCCc3ccccc32)s1)N1CCCc2ccccc21	5.5	-11.8	-6.4	8.7	-10.4	-10.2
CSc1nnc(C)c(/C=C/Nc2ccc(Cl)cc2)n1	41.9*	-1.7	1.7	2.4	-15.1	-38.6
N#CCCn1cc(C(CC(=O)c2ccc(Br)cc2)C(=O)O)c2ccccc21 (stereo not drawn)	3.9	6.2	x	x	55.9*	-9.7
Cc1c(C(=O)N2CCCc3ccccc32)oc2ccc(S(=O)(=O)N3CCOCC3)cc12	1.9	-7.2	0.4	-1.5	-4.9	-2.1
Cc1cc2c(cc1C)NC(c1c(C)n(C)n(-c3ccccc3)c1=O)C1=C(CC(C)(C)CC1=O)N2 (stereo not drawn)	107.2*[fluorescence artefact?]	5.2	-3.7	6.2	-7.6	4.2
Cc1ccc(-n2nc3c(c2NC(=O)c2ccc(S(=O)(=O)N4CCOCC4)cc2)CSC3)c(C)c1	3.8	4.6	-3.4	1.3	-10.8	-12.7
CCOC(=O)C(C)Sc1nc(-c2ccco2)cc(C(F)(F)F)c1C#N (stereo not drawn)	15.0	-4.9	9.1	-11.6	-16.9	-9.4
CCOC(=O)c1ccc(NC(=O)CCc2nc(-c3ccc(Cl)cc3)no2)cc1	8.1	1.1	5.5	-9.2	-4.2	7.9
Cc1cc(=O)[nH]c(-n2[nH]c3c(c2=O)CCCC3)n1	25.9	6.0	-7.4	10.0	-8.3	-24.5
CCC(C)c1ccc(OCCCCN2CCOCC2)cc1 (stereo not drawn)	7.9	6.1	2.1	-2.9	-1.2	17.0
Cc1nc2ccccc2n1CC(=O)OCC(=O)NCCc1ccccc1	5.4	-2.5	-6.6	8.6	-2.2	6.7
